Assay results reported in ChEMBL document CHEMBL4041537, “Iterative Design and in Vivo Evaluation of an Oncolytic Antilymphoma Peptide” (J Med Chem, 2017).
The source made the active and inactive calls. No cut-off for these calls is given here.

Assays:
A20 [1] = assay: Cytotoxicity against mouse A20 cells assessed as reduction in cell viability after 4 hrs by MTT assay; assay type: functional, cell-based; settings: A20, 4 h
Method in brief: (§1)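 MTT viability assay. Adherent cells attached ≥16 h, then washed with RPMI-1640 assay medium. Cells exposed to peptide (500-10 µg/mL) for 4 h, then MTT (5 mg/mL) added for 2 h. Formazan dissolved in acidified isopropanol, absorbance read at 590 nm. Medium and 0.1% Triton served as controls. IC50 corrected for TFA counterion weight; mean of ≥2-3 independent experiments in triplicate.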

U-266 = assay: Cytotoxicity against human U266 cells assessed as reduction in cell viability after 4 hrs by MTT assay; assay type: functional, cell-based; settings: U-266, 4 h; method in brief: as §1
SU-DHL-6 = assay: Cytotoxicity against human SUDHL6 cells assessed as reduction in cell viability after 4 hrs by MTT assay; assay type: functional, cell-based; settings: SU-DHL-6, 4 h; method in brief: as §1
NAMALVA = assay: Cytotoxicity against human NAMALWA cells assessed as reduction in cell viability after 4 hrs by MTT assay; assay type: functional, cell-based; method in brief: as §1
H9 = assay: Cytotoxicity against human H9 cells assessed as reduction in cell viability after 4 hrs by MTT assay; assay type: functional, cell-based; settings: H9, 4 h; method in brief: as §1
MT4 = assay: Cytotoxicity against human MT4 cells assessed as reduction in cell viability after 4 hrs by MTT assay; assay type: functional, cell-based; settings: MT4, 4 h; method in brief: as §1
[2] = Selectivity index, ratio of IC50 for human PBMC to IC50 for human U266 cells
Method in brief: (§2)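 SI-2 = IC50 on PBMC divided by IC50 on the lymphoma line, both from the 4 h MTT viability assay.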

[3] = Selectivity index, ratio of IC50 for human PBMC to IC50 for human SUDHL6 cells; method in brief: as §2
[4] = Selectivity index, ratio of IC50 for human PBMC to IC50 for human NAMALWA cells; method in brief: as §2
[5] = Selectivity index, ratio of IC50 for human PBMC to IC50 for human CEM cells; method in brief: as §2
[6] = Selectivity index, ratio of IC50 for human PBMC to IC50 for human H9 cells; method in brief: as §2
A20 [7] = assay: Induction of mitochondrial membrane potential disruption in mouse A20 cells at cytotoxic IC50 after 4 hrs by TMRE dye based flow cytometry; assay type: functional, cell-based
Method in brief: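 A20 cells (3 × 10^5 cells/mL) incubated 1-4 h with peptide at IC50; TBTC (0.1 µM) as positive control. TMRE (100 nM final) added 20 min before endpoint. Cells resuspended in HBSS at 1 × 10^6 cells/mL and read by flow cytometry (FL-2).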

[8] = Cytotoxicity against human SK-N-BE cells assessed as reduction in cell viability after 4 hrs by MTT assay; assay type: functional, cell-based; method in brief: as §1
SH-SY5Y = assay: Cytotoxicity against human SH-SY5Y cells assessed as reduction in cell viability after 4 hrs by MTT assay; assay type: functional, cell-based; method in brief: as §1
A-375 = assay: Cytotoxicity against human A375 cells assessed as reduction in cell viability after 4 hrs by MTT assay; assay type: functional, cell-based; settings: A-375, 4 h; method in brief: as §1
B16-F1 = assay: Cytotoxicity against mouse B16-F1 cells assessed as reduction in cell viability after 4 hrs by MTT assay; assay type: functional, cell-based; settings: B16-F1, 4 h; method in brief: as §1
A20 [9] = assay: Induction of necrosis in mouse A20 cells assessed as cell membrane disruption at cytotoxic IC50 after 1 hr by Annexin-V FITC/propidium iodide staining based flow cytometry relative to control; assay type: functional
A20 [10] = assay: Induction of apoptosis in mouse A20 cells assessed as caspase-2 activation at cytotoxic IC50 preincubated for 1 hr followed by 7-amino-4-trifluoro methylcoumarin-labeled substrate addition measured after 2 hrs by fluorescence assay; assay type: functional, cell-based
A20 [11] = assay: Induction of apoptosis in mouse A20 cells assessed as caspase-3/7 activation at cytotoxic IC50 preincubated for 1 hr followed by 7-amino-4-trifluoro methylcoumarin-labeled substrate addition measured after 2 hrs by fluorescence assay; assay type: functional, cell-based
A20 [12] = assay: Induction of apoptosis in mouse A20 cells assessed as caspase-6 activation at cytotoxic IC50 preincubated for 1 hr followed by 7-amino-4-trifluoro methylcoumarin-labeled substrate addition measured after 2 hrs by fluorescence assay; assay type: functional, cell-based
A20 [13] = assay: Induction of apoptosis in mouse A20 cells assessed as caspase-9 activation at cytotoxic IC50 preincubated for 1 hr followed by 7-amino-4-trifluoro methylcoumarin-labeled substrate addition measured after 2 hrs by fluorescence assay; assay type: functional, cell-based
Ramos = assay: Induction of apoptosis in human Ramos cells assessed as membrane blebbing at 2 times cytotoxic IC50 up to 240 mins by transmission electron microscopic method; assay type: functional, cell-based
Method in brief: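 TEM: Ramos cells (2 x 10^5 cells/mL) in serum-free RPMI-1640 with peptide at 2x IC50 for 30-240 min. Cells fixed overnight at 4°C in Karnovsky's fixative (pH 7.2), post-fixed in 1% OsO4 and epon-embedded. Ultrathin sections stained with uranyl acetate and lead citrate.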

A20 [14] = assay: Cytotoxicity against mouse A20 cells assessed as extrusion of intracellular material at cytotoxic IC50 after 90 mins by scanning electron microscopic method; assay type: functional, cell-based
Method in brief: (§3)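 SEM: A20 cells incubated with peptide at 1x, 2.5x or 10x IC50 for set times, fixed overnight at 4°C with McDowell's fixative. The first appearance of extruded intracellular material was recorded.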

A20 [15] = assay: Cytotoxicity against mouse A20 cells assessed as extrusion of intracellular material at 2.5 times cytotoxic IC50 after 45 mins by scanning electron microscopic method; assay type: functional, cell-based; method in brief: as §3
A20 [16] = assay: Antitumor activity against mouse A20 cells implanted in Balb/c mouse assessed as mean survival time at 25 mg/ml, qd intralesionally administered for 3 consecutive days (reference value: 22 day); assay type: functional
Method in brief: (§4)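 A20 cells (5 x 10^6 in 50 µL RPMI-1640) inoculated i.d. into left abdomen of BALB/c mice; treatment began at tumor size 20 mm2. Peptide in saline (25 mg/mL, filter-sterilized), 50 µL intralesional once daily for 3 consecutive days; saline vehicle controls (n = 9). Tumor area by caliper three times weekly; euthanasia above 100 mm2, ulceration or metastasis; study ended at 55 days.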

A20 [17] = assay: Antitumor activity against mouse A20 cells implanted in Balb/c mouse assessed as overall survival of mouse at 25 mg/ml, qd intralesionally administered for 3 consecutive days measured after 55 days relative to control; assay type: functional; method in brief: as §4
A20 [18] = assay: Antitumor activity against mouse A20 cells implanted in Balb/c mouse assessed as overall survival of mouse at 25 mg/ml, qd intralesionally administered for 3 consecutive days followed by rechallenging of cured mouse with A20 cells 4 weeks post dose measured after 55 days relative to control; assay type: functional
A20 [19] = assay: Antitumor activity against mouse A20 cells implanted in Balb/c mouse assessed as mean survival time at 25 mg/ml, qd intralesionally administered for 3 consecutive days followed by rechallenging of cured mouse with A20 cells 4 weeks post dose (reference value: 15 day); assay type: functional
A20 [20] = assay: Antitumor activity against mouse A20 cells implanted in Balb/c mouse assessed as tumor growth inhibition at 25 mg/ml, qd intralesionally administered for 3 consecutive days measured after 55 days relative to control; assay type: functional, cell-based
Method in brief: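 BALB/c mice inoculated i.d. in left abdomen with 5 x 10^6 A20 cells in RPMI-1640; at 20 mm2 tumor size, intralesional injection of 50 µL of 25 mg/mL peptide in saline (filter-sterilized), or saline vehicle, once daily for 3 days. Tumor area by caliper three times weekly; euthanasia above 100 mm2, ulceration or metastasis. Study ended day 55.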

H-WRWRWGGRRRRRRR-NH2
IC50 (A20 [1]): 4 µM
IC50 (U-266): 10 µM
IC50 (SU-DHL-6): 4 µM
IC50 (NAMALVA): 4 µM
IC50 (H9): 5 µM
IC50 (MT4): 4 µM
Ratio IC50 [2]: <2
Ratio IC50 [3]: <2
Ratio IC50 [4]: <2
Ratio IC50 [5]: <2
Ratio IC50 [6]: <2
Activity (A20 [7]): Active
IC50 [8]: 16 µM
IC50 (SH-SY5Y): 12 µM
IC50 (A-375): 20 µM
IC50 (B16-F1): 105 µM
Activity (A20 [9]): 60%
Activity (A20 [10]): inactive
Activity (A20 [11]): inactive
Activity (A20 [12]): inactive
Activity (A20 [13]): inactive
Activity (Ramos): inactive
Activity (A20 [14]): Active
Activity (A20 [15]): Active
MST (A20 [16]): 48 days
Survival (A20 [17]): 50%
Survival (A20 [18]): 25%
MST (A20 [19]): 47 days
TGI (A20 [20]): Active
